Measurements published in ChEMBL document CHEMBL3045828, “An efficient method for the purification and characterization of nematicidal azadirachtins A, B, and H, using MPLC and ESIMS” (J Agric Food Chem, 2003).
In brackets after ≈: the same amount, converted by molar mass.

What was measured:
Athelia rolfsii [1] = experiment: Fungicidal activity against Athelia rolfsii assessed as mycelial growth inhibition applied as 60% powdery concentrate; format: functional; settings: Agroathelia rolfsii; read-out: ED50 (the source's name)
In short: (§1)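 Poisoned food technique on potato-dextrose-agar. Fungi kept on PDA slants at 25 °C and subcultured before testing. A stock in acetone (65 mg/4 mL) was diluted into PDA to about 500, 250, 100, 25 and 5 mg/L; acetone was the control. A 5-mm fungal disk was placed centrally, 2 dishes per treatment, 26 (±2) °C until control growth was nearly complete (2-3 days). Colony diameter was measured in three directions, and % and corrected inhibition were calculated.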

Athelia rolfsii [2] = experiment: Fungicidal activity against Athelia rolfsii assessed as mycelial growth inhibition; format: functional; settings: Agroathelia rolfsii; read-out: ED50 (the source's name); in short: as §1
Caenorhabditis elegans [3] = experiment: Nematicidal activity against Caenorhabditis elegans assessed as mortality applied as 20% powdery concentrate after 24 hr; format: functional
In short: (§2)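 C. elegans grown on NG agar carrying E. coli. 15-20 worms in 48 µL saline per well, 3 wells per treatment, plus 2 µL 50% DMSO with or without test material (200 ppm). Plates covered and kept in a humid chamber. Dead nematodes counted microscopically at 2, 4, 6 and 24 h.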

Rhizoctonia solani [4] = experiment: Fungicidal activity against Rhizoctonia solani assessed as mycelial growth inhibition applied as 60% powdery concentrate; format: functional; settings: read-out: ED50 (the source's name); in short: as §1
Rotylenchulus reniformis [5] = experiment: Nematicidal activity against fourth-stage juvenile of Rotylenchulus reniformis (reniform nematode) assessed as juvenile immobility applied as 20% powdery concentrate after 72 hr by stereoscopic binocular microscopic analysis; format: functional, organism-based
In short: (§3)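 Juveniles came from a single-egg-mass culture maintained on cowpea in sterilized soil-sand. Exposed in Petri dishes, 3 per treatment, with water plus ethanol as control. Immobility scored by stereomicroscope at 72 h. Revival test: 48 h in distilled water, and revived juveniles were subtracted. Mortality was Abbott-corrected, with LC50 in ppm.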

Rhizoctonia solani [6] = experiment: Fungicidal activity against Rhizoctonia solani assessed as mycelial growth inhibition applied as 20% powdery concentrate; format: functional; settings: read-out: ED50 (the source's name); in short: as §1
Rotylenchulus reniformis [7] = experiment: Nematicidal activity against fourth-stage juvenile of Rotylenchulus reniformis (reniform nematode) assessed as juvenile immobility applied as 90% powdery concentrate after 72 hr by stereoscopic binocular microscopic analysis; format: functional, organism-based; in short: as §3
Rhizoctonia solani [8] = experiment: Fungicidal activity against Rhizoctonia solani assessed as mycelial growth inhibition applied as 90% powdery concentrate; format: functional; settings: read-out: ED50 (the source's name); in short: as §1
Caenorhabditis elegans [9] = experiment: Nematicidal activity against Caenorhabditis elegans assessed as mortality at 200 ppm after 24 hr; format: functional; in short: as §2
Rotylenchulus reniformis [10] = experiment: Nematicidal activity against fourth-stage juvenile of Rotylenchulus reniformis (reniform nematode) assessed as juvenile immobility applied as 60% powdery concentrate after 72 hr by stereoscopic binocular microscopic analysis; format: functional, organism-based; in short: as §3
Athelia rolfsii [11] = experiment: Fungicidal activity against Athelia rolfsii assessed as mycelial growth inhibition applied as 20% powdery concentrate; format: functional; settings: Agroathelia rolfsii; read-out: ED50 (the source's name); in short: as §1
Rhizoctonia solani [12] = experiment: Fungicidal activity against Rhizoctonia solani assessed as mycelial growth inhibition; format: functional; settings: read-out: ED50 (the source's name); in short: as §1
Rotylenchulus reniformis [13] = experiment: Nematicidal activity against fourth-stage juvenile of Rotylenchulus reniformis (reniform nematode) assessed as juvenile immobility after 72 hr by stereoscopic binocular microscopic analysis; format: functional, organism-based; in short: as §3

SMILES	EC50 (Athelia rolfsii [1])	EC50 (Athelia rolfsii [2])	mortality (Caenorhabditis elegans [3])	EC50 (Rhizoctonia solani [4])	EC50 (Rotylenchulus reniformis [5])	EC50 (Rhizoctonia solani [6])	EC50 (Rotylenchulus reniformis [7])	EC50 (Rhizoctonia solani [8])	mortality at 200 ppm (Caenorhabditis elegans [9])	EC50 (Rotylenchulus reniformis [10])	EC50 (Athelia rolfsii [11])	EC50 (Rhizoctonia solani [12])	EC50 (Rotylenchulus reniformis [13])
C/C=C(\C)C(=O)O[C@H]1C[C@@H](OC(C)=O)[C@@]2(C(=O)OC)CO[C@H]3[C@@H](O)[C@@](C)([C@]45O[C@@]4(C)[C@@H]4C[C@H]5O[C@@H]5OC=C[C@@]54O)[C@H]4[C@]1(CO[C@]4(O)C(=O)OC)[C@@H]32 [AZADIRACHTIN A]	122 µg/mL (≈ 169 µM)	93.6 µg/mL (≈ 130 µM)	50%	132 µg/mL (≈ 183 µM)	193.9 ppm	165 µg/mL (≈ 229 µM)	119.1 ppm	105 µg/mL (≈ 145 µM)	56%	151.9 ppm	140 µg/mL (≈ 195 µM)		
C/C=C(\C)C(=O)O[C@@H]1C[C@H](O)[C@]23CO[C@H](C(=O)OC)[C@H]2[C@](C)([C@]24O[C@@]2(C)[C@H]2C[C@@H]4O[C@@H]4OC=C[C@@]42O)[C@H](O)[C@@H]2OC[C@@]1(C(=O)OC)[C@H]23 [AZADIRACHTIN B]		76.2 µg/mL (≈ 115 µM)							64%			85.9 µg/mL (≈ 130 µM)	96.6 ppm
C/C=C(\C)C(=O)O[C@H]1C[C@@H](OC(C)=O)[C@@]2(C(=O)OC)CO[C@H]3[C@@H](O)[C@@](C)([C@]45O[C@@]4(C)[C@H]4C[C@@H]5O[C@@H]5OC=C[C@@]54O)[C@@H]4[C@H](O)OC[C@@]14[C@@H]32 [AZADIRACHTIN H]		43.9 µg/mL (≈ 66.2 µM)							65%			63.7 µg/mL (≈ 96.1 µM)	141.2 ppm
